ABHD5-PLIN5 inh: ABHD5-PLIN5 interaction inhibitors, primary screen, cell lysate, split luciferase complementation, luminescence; AID 602281, 2012; inhibition, % at 4 µM; Perilipin-5 (Homo sapiens) + 1-acylglycerol-3-phosphate O-acyltransferase ABHD5 (Homo …; hit rate 0.78% among 360,000; Split G. princeps luciferase complementation, 4 h;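 active = inhibition above the mean inhibition across every tested compound plus 3 SD, cut at about 22% in these data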;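 note: 0% = DMSO only wells and the 100% control is not disclosed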
PRMT1 inh: PRMT1 methyltransferase inhibitors, primary screen, biochemical, fluorescence polarization. recombinant PRMT1, activity-based probe fluorescence polarization. inhibition, % at 2.79 µM. hit rate 1.3% among 370,000;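 active = inhibition above about 21% made by adding two undisclosed values, limit read from the data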
Target sequence (Q99873 whole entry, looked up): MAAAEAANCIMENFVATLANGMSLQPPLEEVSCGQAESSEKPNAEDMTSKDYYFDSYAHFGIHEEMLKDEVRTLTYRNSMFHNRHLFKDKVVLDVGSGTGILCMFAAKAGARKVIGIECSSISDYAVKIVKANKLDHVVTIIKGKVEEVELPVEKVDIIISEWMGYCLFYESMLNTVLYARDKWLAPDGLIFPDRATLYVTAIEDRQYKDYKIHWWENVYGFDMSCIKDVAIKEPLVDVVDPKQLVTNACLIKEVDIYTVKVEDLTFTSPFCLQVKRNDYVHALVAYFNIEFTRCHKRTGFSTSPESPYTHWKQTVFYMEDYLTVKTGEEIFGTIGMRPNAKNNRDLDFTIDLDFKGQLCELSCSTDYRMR
NS3 helicase inh: inhibitors of HCV NS3 helicase, primary screen, biochemical, Cy5 molecular beacon fluorescence. Hepatitis C virus NS3 helicase. hit rate 0.56% among 290,000. NS3 helicase DNA unwinding. AID 1800, 2009. inhibition, % at 10.9 µM;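 active = inhibition above the mean of all tested compounds plus 3 SD, set per campaign, cut at about 35% in these data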;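 note: 0% = DMSO wells and 100% = thioflavine S control wells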
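Assay system – hepatitis C virus NS3 helicase domain fragment enzyme · Buffer or medium – MOPS pH 6.5, MgCl2, DTT, Tween20, BSA · Reagent – Cy5/quencher beacon DNA duplex and ATP to start · Compound – single 10.9 µM dose · Timing – 1 h at 25 °C · Technique – Cy5 beacon fluorescence read at start and 1 h · Measure – % inhibition of unwinding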
HCV core dimer: inhibitors of HCV core protein dimerization, primary screen, biochemical, TR-FRET, high-throughput; inhibition, % at 5 µM; hit rate 0.33% among 300,000; TR-FRET GST/Flag-core106 dimerization, 1536-well; AID 1899, 2009;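 active = inhibition above the mean of all tested compounds plus 3 SD, set per screening campaign, cut at about 45% in these data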
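System: GST-tagged and Flag-tagged HCV core protein residues 1-106 / Input: core106 proteins, GST 13.5 nM and Flag 17 nM / Buffer or medium: KF-containing HEPES buffer, pH 7.45, DTT, CHAPS, BSA / Probe or stimulus: Eu-anti-GST and XL665-anti-Flag labelled anti-tag antibodies / Schedule: 4 h, 22.5 °C incubation / Technique: TR-FRET 671 and 617 nm emission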
APOBEC3A inh: APOBEC3A ssDNA deaminase inhibitors, primary screen, selectivity assay for APOBEC3G inhibitor project, biochemical, FAM/TAMRA oligo cleavage fluorescence. AID 493011, 2011. hit rate 0.41% among 330,000. recombinant A3A, FAM/TAMRA ssDNA deamination fluorescence. DNA dC->dU-editing enzyme APOBEC-3A (Homo sapiens), P31941. inhibition, % at 20 µM;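 active = at least 40% inhibition at 20 µM here, with at most 30% in a related deaminase screen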;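 note: plate controls were A3A with DMSO for no effect and wells lacking A3A enzyme for full effect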
APOBEC3G inh: APOBEC3G DNA deaminase inhibitors, primary screen, biochemical, fluorescence, single-stranded DNA substrate, uHTS; DNA dC->dU-editing enzyme APOBEC-3G (Homo sapiens), Q9HC16; recombinant A3G, ssDNA deamination FAM/TAMRA fluorescence; inhibition, % at 20 µM; hit rate 0.28% among 330,000;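 active = inhibition of at least 40% at 20 µM, with no more than 30% in the related APOBEC3A deaminase screen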;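 note: plate controls were DMSO wells with A3G for no effect and wells lacking A3G enzyme for full effect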
Target sequence (Q9HC16 whole entry, looked up): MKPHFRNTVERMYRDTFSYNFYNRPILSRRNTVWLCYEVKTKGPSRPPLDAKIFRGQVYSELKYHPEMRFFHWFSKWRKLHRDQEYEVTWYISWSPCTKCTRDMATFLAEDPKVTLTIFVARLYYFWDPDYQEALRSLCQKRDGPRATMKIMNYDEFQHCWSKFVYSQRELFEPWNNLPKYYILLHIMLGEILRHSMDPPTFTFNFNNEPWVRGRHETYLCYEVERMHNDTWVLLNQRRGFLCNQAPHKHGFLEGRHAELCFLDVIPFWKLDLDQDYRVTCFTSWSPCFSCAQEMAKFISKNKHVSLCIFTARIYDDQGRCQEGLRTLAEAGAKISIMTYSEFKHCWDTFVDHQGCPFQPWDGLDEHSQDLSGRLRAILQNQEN
PRMT1 confirm: PRMT1 methyltransferase inhibitors, confirmation, biochemical, fluorescence polarization, triplicate; hit rate 42% among 3,300; inhibition, % at 2.79 µM; shares compounds with PRMT1 inh; recombinant His-PRMT1, activity-based probe fluorescence polarization;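 active = mean inhibition across replicates above the hit cutoff derived for the earlier primary screen, cut at about 22% in these data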
Numbers without * were called inactive; nt = no result shown; ! = not active in a repeat. A selection: hits, their analogues and other compounds. The true share with any hit is near 2.9%.

SMILES | ABHD5-PLIN5 inh | PRMT1 inh | NS3 helicase inh | HCV core dimer | APOBEC3A inh | APOBEC3G inh | PRMT1 confirm
COc1ccc(CCC(=O)OC(C)C(=O)c2ccc(C)cc2)cc1 (centres undefined) | 3.1 | 5.6 | 15.1 | 5.1 | 0.2 | 0.6 | nt
CCOc1ccccc1NC1=C(OC)C(=O)C(Nc2ccccc2OCC)=C(OC)C1=O | 1.8 | 1.3 | nt | nt | nt | nt | nt
C[C@@H]1C=CCCO[C@]12C(=O)N(CC1CC1)c1ccccc12 | nt | 1.2 | nt | nt | nt | nt | nt
Cc1cccc2nc(CSCc3ccco3)cn12 | -5.0 | 27.3* | 8.5 | 4.0 | 9.3 | -2.7 | 15.5
CCN1/C(=C/C(=O)c2ccco2)Sc2ccccc21 | -2.0 | 44.7* | 7.3 | 1.2 | -10.1 | 0.3 | 5.7
Cc1ccc(/C=C2/C(=O)ON=C2c2ccccc2)o1 | 10.6 | 25.2* | 21.4 | 4.7 | -0.2 | 0.9 | 33.1*
COc1cccc(C2C(C(=O)c3cccs3)=C(O)C(=O)N2c2cc(C)on2)c1 (centres undefined) | -13.5 | 1.0 | 12.1 | -1.4 | 7.8 | 1.7 | nt
O=C(NC1CC1)c1cc(=S)[nH]c2ccccc12 | -4.2 | 39.1* | nt | nt | -4.7 | 18.4 | 18.9
CCOC(=O)CN1C(=O)N[C@@H](c2cccs2)C(C(=O)OC)=C1C | -5.6 | -3.1 | nt | -18.2 | 0.7 | 3.2 | nt
CCCCn1c(NC(=O)c2ccc(F)cc2)c(C#N)c2nc3ccccc3nc21 | nt | nt | nt | 9.6 | -15.6 | -20.1 | nt
C[n+]1c2n(c3ccccc31)N=C(c1ccc(Br)cc1)CS2 | -12.1 | 56.6* | -0.9 | -8.8 | -3.8 | -6.8 | 2.5
Cc1n[nH]c(C)c1N1C(=O)c2cccc3c(N4CCCCCC4)ccc(c23)C1=O | -2.0 | 99.7* | -17.5 | 8.6 | -77.4 | -146.6 | 88.3*
CN1CCC2(CC1)C1CN(C)CC=C1C(C#N)=C(N)C2(C#N)C#N (centres undefined) | -6.9 | 39.7* | 2.3 | -10.0 | 0.0 | -4.9 | 21.8*!
COc1ccc(S[C@]2(C(=O)N3CCN(C(C)=O)CC3)CC(=O)N[C@@H]2c2ccc(OC)cc2)cc1 | nt | 8.1 | nt | nt | nt | nt | nt
O=C(Nc1ccc(Cl)cc1F)C1CCN(S(=O)(=O)c2cccc3nonc23)CC1 | -3.3 | 3.1 | 13.5 | -2.8 | -3.8 | -8.7 | nt
O=C(NC1CCCCC1)c1ccc(-c2ccccc2)cc1 | -8.1 | 41.6* | nt | -2.5 | 4.4 | 0.0 | -5.7
CN(C)C1CN(Cc2cn(Cc3cccc(C(F)(F)F)c3)nn2)S(=O)(=O)C1 (centres undefined) | 3.3 | -2.1 | nt | nt | nt | nt | nt
COc1cccc(CNC(=O)c2cc3c(c(-c4cccc(-c5cccc(C#N)c5)c4)n2)[C@H](CCO)N(S(=O)C(C)(C)C)C3)c1 (some centres undefined) | 14.4 | -2.6 | nt | nt | nt | nt | nt
CC(C)C(=O)N=C1NC(=O)CS1 | -16.5 | 55.3* | -3.8 | -5.5 | -0.2 | -4.8 | 35.4*
CCOC(=O)c1sc(NC(=O)C2CC(=O)N(c3ccc(C)cc3)C2)nc1C (centres undefined) | -0.6 | -2.4 | 7.9 | 17.2 | -0.6 | -10.5 | nt
CC(C)c1[nH]nc2c1C1(CCN(Cc3ccccc3)CC1)C(C#N)=C(N)O2 | 3.6 | 12.2 | -0.4 | 1.2 | -3.4 | -4.5 | nt
COc1ccc(Nc2cccccc2=O)cc1 | 0.0 | 1.0 | -9.3 | -3.6 | 6.5 | -4.5 | nt
CCN(CC)S(=O)(=O)c1ccc(C(=O)NCc2n[nH]c(=S)n2-c2ccc(Cl)c(Cl)c2)cc1 | -13.2 | 28.1* | 1.1 | -1.9 | -3.0 | -3.7 | 2.2
Cn1cc(CCOCc2ccccn2)c2ccccc21 | nt | -1.7 | nt | nt | nt | nt | nt
CCOC(=O)NN=C1CN(S(=O)(=O)c2ccc(C)cc2)C1 | -3.9 | 4.0 | -4.0 | 0.6 | -2.6 | -7.2 | nt
SMILES | ABHD5-PLIN5 inh | PRMT1 inh | NS3 helicase inh | HCV core dimer | APOBEC3A inh | APOBEC3G inh | PRMT1 confirm
Cc1cc(C(=O)CSc2nnc(-c3cccnc3)n2-c2ccccc2F)c(C)n1CC1CCCO1 (centres undefined) | 3.1 | 26.7* | 6.3 | 13.7 | 8.4 | -3.2 | 7.9
COc1c(O)cccc1[C@H](O)C1CCN(CCc2ccc(F)cc2)CC1 | 2.3 | 28.8* | nt | 10.3 | -6.0 | -14.2 | 1.7
O=C(CSc1nc2ccccc2s1)Nc1cc(S(=O)(=O)N2CCOCC2)ccc1O | -0.8 | 37.7* | 1.9 | -9.9 | 4.7 | 1.2 | 40.1*
O=C1CC(N2CCCCCC2)C(=O)N1c1ccc2c(c1)OCO2 (centres undefined) | 8.5 | 68.7* | 2.9 | -1.8 | 0.3 | 2.2 | 35.5*
CCOC(=O)N1C(=O)C[C@](Sc2ccc(OC)cc2)(C(=O)N2CCN(C(C)=O)CC2)[C@H]1c1ccc(OC)cc1 | nt | 54.1* | nt | nt | nt | nt | 45.8*
CC(C)[C@H](NC(=O)c1ccco1)C(=O)N1CCC[C@H]1C(=O)NCc1ccccc1 | nt | 1.8 | nt | nt | nt | nt | nt
CC1CCN(C2=NC(=O)/C(=C/c3ccccc3F)S2)CC1 | 8.7 | 2.3 | -12.6 | 22.2 | -1.8 | -8.4 | nt
COc1ccc(CN2C(=O)CSCC2(C)C(=O)NC(C)C)cc1 (centres undefined) | 1.3 | 1.5 | nt | nt | nt | nt | nt
Cc1ccc(C2NCCS2)cc1 (centres undefined) | -10.8 | 32.3* | 0.3 | -0.4 | 0.4 | -1.8 | 8.0
Cn1nc(C(C)(C)C)cc1C(=O)N1CCCC(c2cc(C(=O)Nc3ccccc3Cl)no2)C1 (centres undefined) | -3.1 | 4.4 | nt | nt | nt | nt | nt
CCCCCCCCCc1nc2sc3c(c2c(=O)n1NC(=O)c1ccc([N+](=O)[O-])cc1)CC(C)(C)OC3 | -5.9 | -1.1 | 1.7 | 10.3 | -5.7 | -8.4 | nt
COCCNC(=O)C1(C)CCCN(C(=O)c2cc(OC)c(OC)c(OC)c2)C1 (centres undefined) | 7.4 | 1.0 | nt | nt | nt | nt | nt
S=c1nc(-c2cc(Cl)ccc2Cl)[nH][nH]1 | -6.4 | 55.6* | -5.9 | 4.6 | 0.1 | 9.3 | 47.1*
O=C(COC(=O)CCNS(=O)(=O)c1ccccc1)NC(=O)c1ccccc1 | 4.2 | -2.0 | nt | 3.7 | 10.9 | -3.5 | nt
O=C(Nc1nnc(SCC(=O)N2CCCC2)s1)C1CC(=O)N(c2ccc(F)cc2)C1 (centres undefined) | 3.9 | 5.1 | 19.6 | 25.6 | 3.8 | 3.3 | nt
O=C1CC(N2CCN(c3ccc(O)cc3)CC2)C(=O)N1c1ccc2c(c1)OCO2 (centres undefined) | 5.5 | 39.1* | 6.3 | 1.0 | -4.2 | 13.5 | -1.5
CC(=O)NCCn1c(SCC(=O)NC2CCCCC2)nc2ccccc2c1=O | -2.0 | -1.4 | -11.3 | -1.4 | -0.5 | -8.6 | nt

Bioassay records from PubChem.
